Reference: ChEMBL document CHEMBL3875209, “Synthesis and biological evaluation of cis-restricted triazole/tetrazole mimics of combretastatin-benzothiazole hybrids as tubulin polymerization inhibitors and apoptosis inducers” (Bioorg Med Chem, 2017)

Columns and labels:
[1] = Antiproliferative activity against human DU145 cells after 48 hrs by MTT assay; type: functional, cell-based; details: DU-145, 48 h
In short: (§1)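 MTT assay. Cells seeded in DMEM with 10% FBS and left 24 h at 37 °C in CO2 before compound treatment for 48 h. MTT (5 mg/mL stock) added for 4 h, formazan dissolved in DMSO, absorbance read at 570 nm. IC50 taken as the mean of three independent experiments.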

[2] = Antiproliferative activity against human HeLa cells after 48 hrs by MTT assay; type: functional, cell-based; in short: as §1
[3] = Antiproliferative activity against human A549 cells after 48 hrs by MTT assay; type: functional, cell-based; details: A549, 48 h; in short: as §1
[4] = Antiproliferative activity against human HepG2 cells after 48 hrs by MTT assay; type: functional, cell-based; details: HepG2, 48 h; in short: as §1
[5] = Antiproliferative activity against human MCF7 cells after 48 hrs by MTT assay; type: functional, cell-based; details: MCF7, 48 h; in short: as §1
A549 [6] = assay: Induction of mitochondrial membrane potential loss in human A549 cells at 100 nM after 48 hrs by JC-1 staining based flow cytometry (reference value: 3.8%); type: functional
A549 [7] = assay: Induction of mitochondrial membrane potential loss in human A549 cells assessed as intact mitochondrial membrane at 100 nM after 48 hrs by JC-1 staining based flow cytometry (reference value: 95.9%); type: functional
A549 [8] = assay: Induction of ROS generation in human A549 cells at 100 nM after 48 hrs by DCFDA staining based flow cytometry (reference value: 4.4%); type: functional

Row | SMILES | IC50 [1] [µM] | IC50 [2] [µM] | IC50 [3] [µM] | IC50 [4] [µM] | IC50 [5] [µM] | Activity (A549 [6]) [%] | Activity (A549 [7]) [%] | Activity (A549 [8]) [%]
1 | COc1cc(-c2nnnn2-c2ccc(-c3nc4cc(OC)c(OC)c(OC)c4s3)cc2)cc(OC)c1OC | 7.24 | 6.16 | 3.54 | 8.51 | 8.68 |  |  | 
2 | COc1ccc2nc(-c3ccc(-n4cc(-c5cc(OC)c(OC)c(OC)c5)nn4)cc3)sc2c1 | 12.3 | 11.5 | 6.3 | 12.4 | 22.9 |  |  | 
3 | COc1ccc2nc(-c3ccc(-n4nnnc4-c4cc(OC)c(OC)c(OC)c4)c(C)c3)sc2c1 | 15.9 | 11 | 4.78 | 10.5 | 12.6 |  |  | 
4 | COc1cc(OC)c2sc(-c3ccc(-n4cnnc4-c4cc(OC)c(OC)c(OC)c4)c(C)c3)nc2c1 | 1.04 | 0.93 | 0.26 | 2.54 | 5.35 |  |  | 
5 | COc1cc(-c2nc3ccc(F)cc3s2)ccc1-n1nnnc1-c1cc(OC)c(OC)c(OC)c1 | 4.77 | 4.36 | 1.38 | 1.24 | 1.52 |  |  | 
6 | COc1cc(-c2cn(-c3ccc(-c4nc5ccc(F)cc5s4)cc3C)nn2)cc(OC)c1OC | 7.33 | 6.76 | 3.38 | 8.05 | 10.8 |  |  | 
7 | COc1cc(-c2nc3ccc(F)cc3s2)ccc1-n1cnnc1-c1cc(OC)c(OC)c(OC)c1 | 7.58 | 2.81 | 1.22 | 2.75 | 2.49 |  |  | 
8 | COc1cc(OC)c2sc(-c3ccc(-n4cc(-c5cc(OC)c(OC)c(OC)c5)nn4)c(OC)c3)nc2c1 | 0.41 | 0.37 | 0.24 | 1.47 | 4.36 |  |  | 
9 | COc1cc(-c2cn(-c3ccc(-c4nc5cc(OC)c(OC)c(OC)c5s4)cc3C)nn2)cc(OC)c1OC | 15.8 | 11.3 | 9.77 | 18.6 | 20.8 |  |  | 
10 | COc1cc(-c2nncn2-c2ccc(-c3nc4cc(OC)c(OC)c(OC)c4s3)cc2C)cc(OC)c1OC | 0.7 | 0.21 | 0.23 | 1.25 | 2.99 |  |  | 
11 | COc1cc(-c2cn(-c3ccc(-c4nc5cc(OC)c(OC)c(OC)c5s4)cc3)nn2)cc(OC)c1OC | 14.8 | 11.5 | 8.54 | 15.5 | 9.12 |  |  | 
12 | COc1cc(-c2nnnn2-c2ccc(-c3nc4ccc(F)cc4s3)cc2)cc(OC)c1OC | 4.57 | 2.23 | 2.07 | 7.95 | 8.57 |  |  | 
13 | COc1cc(OC)c2sc(-c3ccc(-n4cc(-c5cc(OC)c(OC)c(OC)c5)nn4)c(C)c3)nc2c1 | 10.2 | 8.12 | 7.76 | 15.5 | 18.8 |  |  | 
14 | COc1ccc2nc(-c3ccc(-n4cc(-c5cc(OC)c(OC)c(OC)c5)nn4)c(OC)c3)sc2c1 | 18.6 | 11.1 | 10.7 | 16.4 | 15.5 |  |  | 
15 | COc1cc(OC)c2sc(-c3ccc(-n4nnnc4-c4cc(OC)c(OC)c(OC)c4)cc3)nc2c1 | 19.9 | 10.2 | 7.24 | 22.4 | 31.6 |  |  | 
16 | COc1cc(-c2nncn2-c2ccc(-c3nc4ccc(F)cc4s3)cc2)cc(OC)c1OC | 8.21 | 7 | 6.58 | 10.4 | 12.5 |  |  | 
17 | COc1cc(OC)c2sc(-c3ccc(-n4cnnc4-c4cc(OC)c(OC)c(OC)c4)cc3)nc2c1 | 11.8 | 4.13 | 5.04 | 9.65 | 8.21 |  |  | 
18 | COc1ccc2nc(-c3ccc(-n4cnnc4-c4cc(OC)c(OC)c(OC)c4)c(OC)c3)sc2c1 | 11.6 | 8.76 | 9.06 | 9.05 | 14.7 |  |  | 

Row | SMILES | IC50 [1] [µM] | IC50 [2] [µM] | IC50 [3] [µM] | IC50 [4] [µM] | IC50 [5] [µM] | Activity (A549 [6]) [%] | Activity (A549 [7]) [%] | Activity (A549 [8]) [%]
19 | COc1cc(-c2nnnn2-c2ccc(-c3nc4cc(OC)c(OC)c(OC)c4s3)cc2C)cc(OC)c1OC | 14.8 | 9.81 | 7.41 | 23.4 | 17.5 |  |  | 
20 | COc1cc(OC)c2sc(-c3ccc(-n4cnnc4-c4cc(OC)c(OC)c(OC)c4)c(OC)c3)nc2c1 | 10.2 | 6.45 | 7.24 | 9.2 | 8.57 |  |  | 
21 | COc1ccc2nc(-c3ccc(-n4cc(-c5cc(OC)c(OC)c(OC)c5)nn4)c(C)c3)sc2c1 | 18.2 | 13.1 | 15.8 | 20.1 | 22 |  |  | 
22 | COc1ccc2nc(-c3ccc(-n4nnnc4-c4cc(OC)c(OC)c(OC)c4)cc3)sc2c1 | 9.12 | 6.6 | 3.8 | 9.05 | 11.2 |  |  | 
23 | COc1cc(-c2nc3cc(OC)c(OC)c(OC)c3s2)ccc1-n1nnnc1-c1cc(OC)c(OC)c(OC)c1 | 10.8 | 5.79 | 3.8 | 16 | 16.6 |  |  | 
24 | COc1cc(-c2nncn2-c2ccc(-c3nc4cc(OC)c(OC)c(OC)c4s3)cc2)cc(OC)c1OC | 0.46 | 0.21 | 0.091 | 1.27 | 3.15 |  |  | 
25 | COc1ccc2nc(-c3ccc(-n4nnnc4-c4cc(OC)c(OC)c(OC)c4)c(OC)c3)sc2c1 | 5.67 | 4.56 | 2.25 | 1.67 | 3.45 |  |  | 
26 | COc1cc(OC)c2sc(-c3ccc(-n4cc(-c5cc(OC)c(OC)c(OC)c5)nn4)cc3)nc2c1 | 9.33 | 9.05 | 7.61 | 17.4 | 19.9 |  |  | 
27 | COc1cc(-c2nnnn2-c2ccc(-c3nc4ccc(F)cc4s3)cc2C)cc(OC)c1OC | 1.14 | 0.97 | 0.24 | 1.69 | 3.23 |  |  | 
28 | COc1cc(OC)c2sc(-c3ccc(-n4nnnc4-c4cc(OC)c(OC)c(OC)c4)c(OC)c3)nc2c1 | 13.5 | 11.7 | 9.24 | 17 | 24.7 |  |  | 
29 | Cc1cc(-c2nc3cc(F)ccc3s2)ccc1N |  |  |  |  |  | 16 | 81.8 | 10
30 | COc1cc(-c2nc3cc(OC)c(OC)c(OC)c3s2)ccc1-n1cnnc1-c1cc(OC)c(OC)c(OC)c1 | 11.5 | 5.51 | 3.46 | 7.41 | 10.5 |  |  | 
31 | COc1cc(-c2nc3cc(OC)c(OC)c(OC)c3s2)ccc1-n1cc(-c2cc(OC)c(OC)c(OC)c2)nn1 | 15.9 | 17.8 | 11 | 29.9 | 27.8 |  |  | 
32 | COc1ccc2nc(-c3ccc(-n4cnnc4-c4cc(OC)c(OC)c(OC)c4)cc3)sc2c1 | 11.2 | 10 | 7.24 | 11.6 | 9.5 |  |  | 
33 | COc1cc(-c2cn(-c3ccc(-c4nc5ccc(F)cc5s4)cc3)nn2)cc(OC)c1OC | 8.12 | 3.46 | 1.41 | 7.76 | 10.7 |  |  | 
34 | COc1cc(-c2nc3ccc(F)cc3s2)ccc1-n1cc(-c2cc(OC)c(OC)c(OC)c2)nn1 | 14.2 | 10.1 | 6.02 | 13.9 | 16.1 |  |  | 
35 | COc1cc(OC)c2sc(-c3ccc(-n4nnnc4-c4cc(OC)c(OC)c(OC)c4)c(C)c3)nc2c1 | 11.7 | 8.7 | 5.38 | 9.74 | 17.2 |  |  | 
